The values below come from ChEMBL document CHEMBL1126582, “Symmetry-based inhibitors of HIV protease. Structure-activity studies of acylated 2,4-diamino-1,5-diphenyl-3-hydroxypentane and 2,5-diamino-1,6-diphenylhexane-3,4-diol” (J Med Chem, 1993).

pEC50, pIC50: −log10 of the molar value. Converted amounts (≈) assume the structure as drawn.

Data set [1] relates to Human immunodeficiency virus 1. The experiment in a line: Compound was tested in vitro for inhibition of cytopathic effect of HIV-1 3B in MT-4 lymphocytes. The format is functional, organism-based. In outline: (§1)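 MT-4 lymphocytes were infected with HIV-1 3B at an MOI of either 0.001 or 0.032 tissue culture infective dose per cell. EC50 is the concentration preventing 50% of viral cytopathic effect, from a single triplicate assay. No effect means no activity up to 100 μM or up to the cytotoxic concentration.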

Data set [2] can be described thus: In vitro for cytotoxicity in MT-4 lymphocytes in the absence of HIV infection. The class given is cell-based, MT4. To be noted: human. In a few lines:
(§2)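 Uninfected MT-4 lymphocytes were cultured with compound. CC50 is the concentration at which 50% of cells remain viable.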

Data set [3] addresses Human immunodeficiency virus type 1 protease (Human immunodeficiency virus 1, UniProt Q72874). The experiment in a line: Inhibition of purified recombinant HIV-1 protease in a fluorogenic assay. In a few lines: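 Purified recombinant HIV-1 protease, with cleavage of the fluorogenic substrate DABCYL-[…]-Pro-Ile-Val-Gln-EDANS as read-out. Value is the inhibitor concentration giving 50% inhibition of protease activity.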

The subject of data set [4] is MT4. The experiment in a line: In vitro for cytotoxicity in MT-4 lymphocytes in the absence of HIV infection. The format is functional. To be noted: Homo sapiens. In outline: as §2
Data set [5] has as its system Human immunodeficiency virus 1. Briefly: In vitro for inhibition of cytopathic effect of HIV-1 3B in MT-4 lymphocytes. The class given is functional, organism-based. In outline: as §1
Data set [6] in a line: Estimated solubility (buffer pH 7.4). The class given is ADME. To be noted: read-out: S. In a few lines: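 Solubility was estimated in pH 7.4 phosphate buffer.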

`CC(C)[C@H](NC(=O)CCc1cccnc1)C(=O)N[C@@H](Cc1ccccc1)C(O)[C@H](Cc1ccccc1)NC(=O)[C@H](NC(=O)CCc1cccnc1)C(C)C` (stereo partly drawn) had a negative-log EC50 (pEC50) in data set [1] of 5.00. Moreover, it took 55000 nM to reach half-maximal cytotoxicity in data set [2] (CC50). Besides, in data set [3], the negative-log IC50 (pIC50) was 7.66.
In the case of `CC(C)[C@H](NC(=O)CCN1CCOCC1)C(=O)N[C@@H](Cc1ccccc1)[C@@H](O)[C@@H](O)[C@H](Cc1ccccc1)NC(=O)[C@H](NC(=O)CCN1CCOCC1)C(C)C`, the CC50 in data set [4] is > 100000 nM. The same compound gave a pEC50 in data set [5] of 4.28. Also, the negative logarithm of the IC50 (pIC50) in data set [3] was 7.64. For the same compound, the solubility in data set [6] is > 1050 µg/mL.
On to `CC(C)[C@H](NC(=O)N(C)Cc1ccccn1)C(=O)N[C@@H](Cc1ccccc1)[C@@H](O)[C@@H](O)[C@H](Cc1ccccc1)NC(=O)[C@H](NC(=O)N(C)Cc1ccccn1)C(C)C`, for which the half-maximal cytotoxic concentration (CC50) in data set [4] was > 100000 nM. Besides, the pEC50 in data set [5] is 5.82. Further, the negative-log IC50 (pIC50) in data set [3] is 8.78. Also, the solubility in data set [6] is 225 µg/mL (≈ 283 µM).
The corresponding values for `CC(C)[C@H](NC(=O)/C=C/c1cccnc1)C(=O)N[C@@H](Cc1ccccc1)C(O)[C@H](Cc1ccccc1)NC(=O)[C@H](NC(=O)/C=C/c1cccnc1)C(C)C` (stereo partly drawn) are > 100000 nM, 5.55, 8.66 and 4.9 µg/mL (≈ 6.7 µM).
The corresponding values for `CC(C)[C@H](NC(=O)OCc1cccnc1)C(=O)N[C@@H](Cc1ccccc1)[C@@H](O)[C@H](Cc1ccccc1)NC(=O)[C@H](NC(=O)OCc1ccccc1)C(C)C` are > 100000 nM, 5.55, 8.40 and 0.9 µg/mL (≈ 1.22 µM).
For the compound `CC(C)[C@H](NC(=O)N(C)Cc1cscn1)C(=O)N[C@@H](Cc1ccccc1)[C@H](O)[C@H](O)[C@H](Cc1ccccc1)NC(=O)[C@H](NC(=O)N(C)Cc1cscn1)C(C)C`, the CC50 in data set [4] is > 100000 nM. For the same compound, in data set [5], the negative-log EC50 (pEC50) is 6.30. The pIC50 in data set [3] is > 9.00. Besides, the solubility in data set [6] is 6.5 µg/mL (≈ 8.05 µM).
The corresponding values for `CC(C)[C@H](NC(=O)N(C)Cc1cscn1)C(=O)N[C@@H](Cc1ccccc1)[C@@H](O)[C@H](O)[C@H](Cc1ccccc1)NC(=O)[C@H](NC(=O)N(C)Cc1cscn1)C(C)C` are > 100000 nM, 6.72, > 9.00 and 159 µg/mL (≈ 197 µM).
For the compound `CC(C)[C@H](NC(=O)N(C)CCc1ccccn1)C(=O)N[C@@H](Cc1ccccc1)[C@H](O)[C@H](O)[C@H](Cc1ccccc1)NC(=O)[C@H](NC(=O)N(C)CCc1ccccn1)C(C)C`, the CC50 in data set [4] was found to be 95000 nM. In data set [5], this compound gave a pEC50 of 4.92. Further, the pIC50 in data set [3] was 7.51. Also, the solubility in data set [6] is 86 µg/mL (≈ 104 µM).
`CC(C)[C@H](NC(=O)N1CCN(Cc2ccccc2)CC1)C(=O)N[C@@H](Cc1ccccc1)[C@@H](O)[C@@H](O)[C@H](Cc1ccccc1)NC(=O)[C@H](NC(=O)N1CCN(Cc2ccccc2)CC1)C(C)C`: in data set [1], the negative logarithm of the EC50 (pEC50) is 5.37. For the same compound, in data set [2], it took 17000 nM to reach half-maximal cytotoxicity (CC50). In data set [3], the pIC50 is 8.11. The solubility in data set [6] is 9 µg/mL (≈ 9.96 µM).
As for `CC(C)[C@H](NS(=O)(=O)CCc1ccccn1)C(=O)N[C@@H](Cc1ccccc1)[C@@H](O)[C@H](O)[C@H](Cc1ccccc1)NC(=O)[C@H](NS(=O)(=O)CCc1ccccn1)C(C)C`, in data set [1], the pEC50 was 5.82. Also, the CC50 in data set [2] was > 100000 nM. Besides, the pIC50 in data set [3] was > 9.00.
Take `CC(C)[C@H](NC(=O)OCc1ccncc1)C(=O)N[C@@H](Cc1ccccc1)[C@@H](O)[C@@H](O)[C@H](Cc1ccccc1)NC(=O)[C@H](NC(=O)OCc1ccncc1)C(C)C`: in data set [4], the CC50 is > 100000 nM. Moreover, in data set [5], the pEC50 was 6.21. In addition, the negative-log IC50 (pIC50) in data set [3] is 8.77. Further, the solubility in data set [6] is 55 µg/mL (≈ 71.5 µM).
Taken in the same sequence, the figures for `CC(C)[C@H](NC(=O)N(C)Cc1nccs1)C(=O)N[C@@H](Cc1ccccc1)[C@H](O)[C@H](O)[C@H](Cc1ccccc1)NC(=O)[C@H](NC(=O)N(C)Cc1nccs1)C(C)C` were > 100000 nM, 6.41, > 9.00 and 57 µg/mL (≈ 70.6 µM).
`CC(C)[C@H](NC(=O)N1CCOCC1)C(=O)N[C@@H](Cc1ccccc1)[C@H](O)[C@H](O)[C@H](Cc1ccccc1)NC(=O)[C@H](NC(=O)N1CCOCC1)C(C)C` gave a pEC50 in data set [1] of 4.06. In data set [2], the CC50 was > 100000 nM. For the same compound, the negative logarithm of the IC50 (pIC50) in data set [3] was 7.37.
Regarding `CC(C)[C@H](NC(=O)N(C)Cc1nccs1)C(=O)N[C@@H](Cc1ccccc1)[C@@H](O)[C@H](O)[C@H](Cc1ccccc1)NC(=O)[C@H](NC(=O)N(C)Cc1nccs1)C(C)C`, in data set [4], the CC50 is > 100000 nM. Moreover, the negative-log EC50 (pEC50) in data set [5] was 6.41. Also, the negative logarithm of the IC50 (pIC50) in data set [3] was > 9.00. For the same compound, the solubility in data set [6] was 101 µg/mL (≈ 125 µM).
The corresponding values for `CC(C)[C@H](NC(=O)N(C)Cc1ccccn1)C(=O)N[C@@H](Cc1ccccc1)[C@H](O)[C@@H](O)[C@H](Cc1ccccc1)NC(=O)[C@H](NC(=O)N(C)Cc1cscn1)C(C)C` are > 100000 nM, 6.70, > 9.00 and 1 µg/mL (≈ 1.25 µM).
Taken in the same sequence, the figures for `CC(C)[C@H](NC(=O)N(C)Cc1cscn1)C(=O)N[C@@H](Cc1ccccc1)[C@@H](O)[C@@H](O)[C@H](Cc1ccccc1)NC(=O)[C@H](NC(=O)N(C)Cc1cscn1)C(C)C` were > 100000 nM, 6.20, > 9.00 and 286 µg/mL (≈ 354 µM).
The corresponding values for `CC(C)[C@H](NC(=O)c1ccc2ccccc2n1)C(=O)N[C@@H](Cc1ccccc1)C(O)[C@H](Cc1ccccc1)NC(=O)[C@H](NC(=O)c1ccc2ccccc2n1)C(C)C` (stereo partly drawn) are > 100000 nM, 5.68, 8.80 and 0.23 µg/mL (≈ 0.295 µM).
For the compound `CC(C)[C@H](NC(=O)CCc1cccnc1)C(=O)N[C@@H](Cc1ccccc1)[C@@H](O)[C@@H](O)[C@H](Cc1ccccc1)NC(=O)[C@H](NC(=O)CCc1cccnc1)C(C)C`, the pEC50 in data set [1] was 5.02. Also, in data set [2], the 50% cytotoxic concentration (CC50) is > 100000 nM. In addition, the negative logarithm of the IC50 (pIC50) in data set [3] was 8.82.
Turning to `CC(C)[C@H](NC(=O)N(C)Cc1ccccn1)C(=O)N[C@@H](Cc1ccccc1)[C@H](O)[C@@H](O)[C@H](Cc1ccccc1)NC(=O)[C@H](NC(=O)N(C)Cc1csc(N)n1)C(C)C`, the CC50 in data set [4] was > 100000 nM. In data set [5], this compound gave a pEC50 of 6.25. Further, the pIC50 in data set [3] was > 9.00. The solubility in data set [6] was 386 µg/mL (≈ 473 µM).
The corresponding values for `CC(C)[C@H](NC(=O)OCc1ccccn1)C(=O)N[C@@H](Cc1ccccc1)[C@@H](O)[C@H](O)[C@H](Cc1ccccc1)NC(=O)[C@H](NC(=O)OCc1ccccn1)C(C)C` are > 100000 nM, 7.22, > 9.00 and 2.4 µg/mL (≈ 3.12 µM).
`CC(C)[C@H](NC(=O)CCc1ccccn1)C(=O)N[C@@H](Cc1ccccc1)C(O)[C@H](Cc1ccccc1)NC(=O)[C@H](NC(=O)CCc1ccccn1)C(C)C` (stereo partly drawn) had a negative-log EC50 (pEC50) in data set [1] of 5.66. The CC50 in data set [2] is > 100000 nM. In data set [3], the pIC50 is 7.92.
Take `CC(C)[C@H](NC(=O)N(C)CCc1ccccn1)C(=O)N[C@@H](Cc1ccccc1)[C@@H](O)[C@@H](O)[C@H](Cc1ccccc1)NC(=O)[C@H](NC(=O)N(C)CCc1ccccn1)C(C)C`: in data set [4], the cytotoxic concentration (CC50) is > 100000 nM. In addition, in data set [5], the negative-log EC50 (pEC50) is 4.89. Besides, in data set [3], the negative logarithm of the IC50 (pIC50) was 7.66. The solubility in data set [6] was 355 µg/mL (≈ 431 µM).

By pEC50 is commonly meant the negative decadic logarithm of the EC50, by convention in mol/L. In general, CC50 refers to the concentration that lowers cell viability or growth by half. Read a low CC50 as harm at low concentration. In general, pIC50 refers to the IC50 on a negative log10 scale, so that one unit is a factor of ten.
